Measurements reported in ChEMBL document CHEMBL1139871, “Selective urokinase-type plasminogen activator inhibitors. 4. 1-(7-sulfonamidoisoquinolinyl)guanidines” (J Med Chem, 2007).
Converted amounts (≈) assume the structure as drawn.

Tests used:
[1] = target: T1, Plasminogen (Homo sapiens, UniProt P00747); assay: Inhibition of human plasmin
How it was run: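 Human plasmin 0.7 µg/mL with 0.2 mM Chromozym-PL and varied inhibitor in Tris pH 8.1/NaCl buffer. Preincubated 15 min at 37 °C, then 30 min at 37 °C with substrate. A405 background-subtracted, % inhibition plotted for IC50.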

[2] = target: T2, Tissue-type plasminogen activator (Homo sapiens, UniProt P00750); assay: Inhibition of human tPA
How it was run: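 Human one-chain tPA 0.4 µg/mL (final) with 0.1 mg/mL tPA stimulator, preincubated 15 min at 37 °C with inhibitor in 75 mM Tris pH 8.1, 50 mM NaCl. Then 0.4 mM S-2288 (H-D-Ile-Pro-Arg-pNA) added, 60 min at 37 °C. A405 read after preincubation and after substrate incubation, background subtracted. IC50 from % inhibition vs concentration. Ki = IC50/(1+[S]/Km), Km 250 µM.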
Target sequence in this assay (P00750 whole entry): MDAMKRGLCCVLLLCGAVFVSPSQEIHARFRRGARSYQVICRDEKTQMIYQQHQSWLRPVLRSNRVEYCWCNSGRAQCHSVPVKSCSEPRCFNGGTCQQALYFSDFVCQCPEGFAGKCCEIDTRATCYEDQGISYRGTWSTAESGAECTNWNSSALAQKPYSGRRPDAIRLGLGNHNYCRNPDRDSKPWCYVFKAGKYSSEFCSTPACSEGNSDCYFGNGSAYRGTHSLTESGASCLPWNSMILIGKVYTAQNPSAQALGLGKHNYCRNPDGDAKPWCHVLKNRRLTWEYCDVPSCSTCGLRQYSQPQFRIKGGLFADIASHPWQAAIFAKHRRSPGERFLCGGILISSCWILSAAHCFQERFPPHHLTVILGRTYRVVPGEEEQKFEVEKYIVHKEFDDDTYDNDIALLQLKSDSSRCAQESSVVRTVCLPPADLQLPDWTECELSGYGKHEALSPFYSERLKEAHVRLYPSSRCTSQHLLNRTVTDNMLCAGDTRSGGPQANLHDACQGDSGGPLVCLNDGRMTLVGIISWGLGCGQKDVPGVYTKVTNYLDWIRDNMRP

[3] = target: T2, Tissue-type plasminogen activator; assay: Inhibition of human tPA at 100 uM
How it was run: (§1)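 Human one-chain tPA (0.4 µg/mL final) with 0.1 mg/mL tPA stimulator, preincubated with inhibitor for 15 min at 37 °C in 75 mM Tris pH 8.1, 50 mM NaCl. Then incubated with 0.4 mM S-2288 substrate for 60 min at 37 °C. Absorbance read at 405 nm, background subtracted, and percent inhibition calculated.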
Target sequence in this assay (P00750 36-562 limits assumed): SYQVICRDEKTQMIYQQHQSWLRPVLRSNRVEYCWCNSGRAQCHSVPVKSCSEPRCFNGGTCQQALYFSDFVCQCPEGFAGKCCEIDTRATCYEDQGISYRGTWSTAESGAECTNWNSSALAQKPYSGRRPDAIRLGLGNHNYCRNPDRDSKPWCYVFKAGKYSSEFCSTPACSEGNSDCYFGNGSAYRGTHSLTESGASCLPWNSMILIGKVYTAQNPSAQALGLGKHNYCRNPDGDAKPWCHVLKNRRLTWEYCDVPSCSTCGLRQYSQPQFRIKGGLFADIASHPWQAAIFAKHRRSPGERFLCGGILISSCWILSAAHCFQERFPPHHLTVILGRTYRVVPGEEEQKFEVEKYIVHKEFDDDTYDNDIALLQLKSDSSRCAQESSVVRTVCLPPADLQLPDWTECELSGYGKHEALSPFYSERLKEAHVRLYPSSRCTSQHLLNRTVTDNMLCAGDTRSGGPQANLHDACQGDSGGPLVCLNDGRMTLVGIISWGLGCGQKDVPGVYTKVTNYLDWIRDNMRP

[4] = target: T2, Tissue-type plasminogen activator; assay: Inhibition of human tPA at 30 uM; how it was run: as §1
Target sequence in this assay (P00750 36-562 limits assumed): as above

[5] = target: T3, Urokinase-type plasminogen activator (Homo sapiens, UniProt P00749)
[6] = target: T1, Plasminogen; assay: Inhibition of human plasmin at 100 uM
How it was run: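 Human plasmin (0.7 µg/mL) preincubated with inhibitor for 15 min at 37 °C in 75 mM Tris pH 8.1, 50 mM NaCl. Then incubated with 0.2 mM Chromozym-PL for 30 min at 37 °C. Absorbance read at 405 nm, background at time zero subtracted, and percent inhibition calculated.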

[7] = Solubility in phosphate buffered saline at pH 6.5; type: physicochemical
How it was run: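 Solubility measured in phosphate-buffered saline, pH 6.5.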

[8] = species on record: Homo sapiens; assay: Solubility in human plasma
[9] = target: Coagulation factor X (Homo sapiens) (UniProt P00742); assay: Inhibition of factor 10a at 10 uM
Chain of Coagulation factor X (Homo sapiens) (P00742 41-179 limits assumed): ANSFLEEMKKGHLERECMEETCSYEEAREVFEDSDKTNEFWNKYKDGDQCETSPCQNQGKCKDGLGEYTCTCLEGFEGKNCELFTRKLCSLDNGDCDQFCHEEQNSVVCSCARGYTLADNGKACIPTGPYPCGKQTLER
Chain of Coagulation factor X (Homo sapiens) (P00742 235-488 limits assumed): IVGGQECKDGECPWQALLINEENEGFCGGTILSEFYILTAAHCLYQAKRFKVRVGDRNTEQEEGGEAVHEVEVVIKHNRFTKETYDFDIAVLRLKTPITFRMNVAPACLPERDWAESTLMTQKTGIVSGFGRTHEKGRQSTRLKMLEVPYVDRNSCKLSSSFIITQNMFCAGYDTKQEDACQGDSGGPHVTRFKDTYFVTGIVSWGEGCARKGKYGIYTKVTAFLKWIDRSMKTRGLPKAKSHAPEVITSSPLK
How it was run: (§2)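 Human coagulation enzyme tested in a chromogenic enzyme assay. Percent inhibition was read at a single inhibitor concentration.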

[10] = target: T3, Urokinase-type plasminogen activator; assay: Inhibition of human uPA in human wound fluid
[11] = target: T4, Coagulation factor VII (Homo sapiens) (UniProt P08709); assay: Inhibition of factor 7a at 10 uM
T4 sequence (whole entry): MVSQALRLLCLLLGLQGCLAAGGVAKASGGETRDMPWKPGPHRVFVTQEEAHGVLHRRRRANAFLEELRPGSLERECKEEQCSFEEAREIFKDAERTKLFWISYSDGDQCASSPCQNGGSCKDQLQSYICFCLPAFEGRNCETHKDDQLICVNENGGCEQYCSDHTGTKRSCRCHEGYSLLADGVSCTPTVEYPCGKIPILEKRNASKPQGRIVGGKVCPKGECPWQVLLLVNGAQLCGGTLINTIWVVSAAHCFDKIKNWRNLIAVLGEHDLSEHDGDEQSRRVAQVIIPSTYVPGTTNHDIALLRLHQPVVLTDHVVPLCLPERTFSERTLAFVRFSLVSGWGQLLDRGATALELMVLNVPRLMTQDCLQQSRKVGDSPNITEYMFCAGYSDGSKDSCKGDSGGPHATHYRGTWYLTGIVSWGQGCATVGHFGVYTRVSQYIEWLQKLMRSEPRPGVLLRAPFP
How it was run: (§3)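 Chromogenic enzyme assays against coagulation proteases: bovine thrombin, human factors VIIa and IXa.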

[12] = Lipophilicity, log D at pH7.4; type: physicochemical; settings: buffer, pH 7.4
[13] = species on record: Homo sapiens; assay: Protein binding in human plasma; settings: read-out: PPB (converted)
[14] = target: T3, Urokinase-type plasminogen activator; assay: Inhibition of uPA in pig granulation tissue homogenate
[15] = target: Prothrombin (Bos taurus) (UniProt P00735); assay: Inhibition of bovine thrombin at 10 uM; how it was run: as §3
[16] = Dissociation constant, pKa of the compound; type: physicochemical
[17] = target: T5, Coagulation factor IX (Homo sapiens, UniProt P00740); assay: Inhibition of factor 9a; how it was run: as §3
T5 sequence (P00740 47-191 limits assumed): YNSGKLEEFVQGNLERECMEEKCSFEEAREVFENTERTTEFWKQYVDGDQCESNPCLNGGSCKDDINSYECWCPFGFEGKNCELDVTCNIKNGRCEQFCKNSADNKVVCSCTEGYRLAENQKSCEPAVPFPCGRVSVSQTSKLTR
T5 sequence (P00740 227-461 limits assumed): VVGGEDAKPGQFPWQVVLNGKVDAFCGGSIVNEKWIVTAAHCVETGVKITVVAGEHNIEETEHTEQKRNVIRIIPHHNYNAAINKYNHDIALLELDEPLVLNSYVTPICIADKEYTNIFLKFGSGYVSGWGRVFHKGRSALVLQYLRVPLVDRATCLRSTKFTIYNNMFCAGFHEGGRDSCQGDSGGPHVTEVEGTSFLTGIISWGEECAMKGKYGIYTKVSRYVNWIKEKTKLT

[18] = target: T5, Coagulation factor IX; assay: Inhibition of factor 9a at 12.5 uM; how it was run: as §2
[19] = Drug level in dermis of pig excisional wound model; type: ADME, tissue-based, Sus scrofa; settings: in vivo, read-out: Activity
How it was run: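 Pig full-thickness wounds dosed topically once daily for 10 days with 1 mL of 10 mg/mL compound suspended in hydrogel (glycerol/water/F127/CMC). Animals killed on day 11. Wounds excised and dermal compound concentration determined.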

T1 sequence (P00747 97-580 limits assumed): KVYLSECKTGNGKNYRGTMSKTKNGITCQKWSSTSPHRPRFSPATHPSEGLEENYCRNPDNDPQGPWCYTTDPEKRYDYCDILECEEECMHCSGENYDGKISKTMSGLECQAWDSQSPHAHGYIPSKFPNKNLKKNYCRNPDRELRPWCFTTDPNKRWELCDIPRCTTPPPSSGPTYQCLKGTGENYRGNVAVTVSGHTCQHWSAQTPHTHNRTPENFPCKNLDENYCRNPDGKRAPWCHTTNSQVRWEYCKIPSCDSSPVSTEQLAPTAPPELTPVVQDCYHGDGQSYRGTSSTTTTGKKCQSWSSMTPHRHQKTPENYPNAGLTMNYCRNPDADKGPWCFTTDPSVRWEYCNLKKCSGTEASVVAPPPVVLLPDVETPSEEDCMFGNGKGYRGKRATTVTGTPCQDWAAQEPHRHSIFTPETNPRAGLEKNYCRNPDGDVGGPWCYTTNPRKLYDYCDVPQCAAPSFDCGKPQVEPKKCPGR
T1 sequence (P00747 581-810 limits assumed): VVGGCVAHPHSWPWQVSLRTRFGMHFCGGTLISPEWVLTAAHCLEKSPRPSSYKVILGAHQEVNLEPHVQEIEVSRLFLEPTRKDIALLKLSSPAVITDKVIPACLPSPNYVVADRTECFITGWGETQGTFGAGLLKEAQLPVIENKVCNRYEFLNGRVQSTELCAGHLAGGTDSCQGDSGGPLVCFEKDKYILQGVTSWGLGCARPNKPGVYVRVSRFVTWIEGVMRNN

Structure (SMILES)	Ki [1]	Ki [2]	Ki [5]	other results
NC(N)=Nc1ncc(Cl)c2ccc(S(=O)(=O)NC3(C(=O)O)CCOCC3)cc12	41 µM	> 100 µM	–	–
CN(CC(=O)O)S(=O)(=O)c1ccc2c(Cl)cnc(N=C(N)N)c2c1	> 100 µM	> 100 µM	–	inhibition [3]: < 50%
NC(N)=Nc1ncc(Cl)c2ccc(S(=O)(=O)NC3CCCC3)cc12	> 100 µM	> 30 µM	0.071 µM	inhibition [4]: < 50%
CN1CCN(S(=O)(=O)c2ccc3c(Cl)cnc(N=C(N)N)c3c2)CC1	–	–	0.55 µM	–
NC(N)=Nc1ncc(Cl)c2ccc(S(=O)(=O)NCC(=O)O)cc12	> 30 µM	> 30 µM	0.048 µM	–
CCOC(=O)C1(NS(=O)(=O)c2ccc3c(Cl)cnc(N=C(N)N)c3c2)CCCC1	> 100 µM	23 µM	0.014 µM	inhibition [6]: < 50%
NC(N)=Nc1ncc(Cl)c2ccc(S(=O)(=O)N3CC(C(=O)O)C3)cc12	–	–	0.33 µM	–
NC(N)=Nc1ncc(Cl)c2ccc(S(=O)(=O)N3CCC[C@@H]3CO)cc12	–	–	0.16 µM	–
NC(N)=Nc1ncc(Cl)c2ccc(S(=O)(=O)N(CC(=O)O)CC3CCCC3)cc12	23 µM	> 100 µM	0.031 µM	–
NC(N)=Nc1nccc2ccc(S(=O)(=O)Nc3ccccc3)cc12	3.2 µM	15 µM	–	–
NC(N)=Nc1ncc(Cl)c2ccc(S(=O)(=O)Nc3ccccc3C(=O)O)cc12	33 µM	> 100 µM	0.086 µM	–
CC(C)(C)[C@@H](NS(=O)(=O)c1ccc2c(Cl)cnc(N=C(N)N)c2c1)C(=O)O	> 100 µM	> 100 µM	0.022 µM	–
C[C@H](NS(=O)(=O)c1ccc2c(Cl)cnc(N=C(N)N)c2c1)C(=O)O	15 µM	–	0.021 µM	–
CN(C)CCNC(=O)C1(NS(=O)(=O)c2ccc3c(Cl)cnc(N=C(N)N)c3c2)CCCC1	> 100 µM	–	0.03 µM	–
NC(N)=Nc1ncc(Cl)c2ccc(S(=O)(=O)NC3(C(=O)N4CCOCC4)CCCC3)cc12	> 30 µM	34.4 µM	0.0016 µM	–
CN(C)CCN(C1(C(=O)O)CCCC1)S(=O)(=O)c1ccc2c(Cl)cnc(N=C(N)N)c2c1	32 µM	23 µM	–	–
C[C@@H](C(=O)O)N(Cc1ccccc1)S(=O)(=O)c1ccc2c(Cl)cnc(N=C(N)N)c2c1	–	> 100 µM	0.027 µM	–
C[C@@H](NS(=O)(=O)c1ccc2c(Cl)cnc(N=C(N)N)c2c1)C(=O)O	–	–	0.028 µM	–
NC(=O)[C@H]1CCCN1S(=O)(=O)c1ccc2c(Cl)cnc(N=C(N)N)c2c1	–	–	0.054 µM	–
NC(N)=Nc1ncc(Cl)c2ccc(S(N)(=O)=O)cc12	> 100 µM	> 100 µM	–	inhibition [3]: < 50%
NC(N)=Nc1nccc2c(Cl)cc(-c3cccc(C(=O)O)c3)cc12	–	–	–	solubility [7]: < 1 µg/mL; solubility [8]: 60 µM (≈ 20.4 µg/mL); inhibition [9]: 0%; IC50 [10]: 6.91 µM; inhibition [11]: 3%; logD [12]: 2.3; fraction unbound [13]: 0.002; IC50 [14]: 8.35 µM; inhibition [15]: 2%; pKa [16]: 2.35; Ki [17]: 1.24 µM

Structure (SMILES)	Ki [1]	Ki [2]	Ki [5]	other results
NC(N)=Nc1ncc(Cl)c2ccc(S(=O)(=O)N3CCC[C@H]3C(=O)O)cc12	> 100 µM	> 100 µM	0.111 µM	–
CC(C)[C@@H](NS(=O)(=O)c1ccc2c(Cl)cnc(N=C(N)N)c2c1)C(=O)O	16 µM	38 µM	0.019 µM	–
CN1CCN(C(=O)C2(NS(=O)(=O)c3ccc4c(Cl)cnc(N=C(N)N)c4c3)CCCC2)CC1	65 µM	34.7 µM	0.0014 µM	–
NC(N)=Nc1ncc(Cl)c2ccc(S(=O)(=O)N3CCC[C@@H]3C(=O)O)cc12	> 100 µM	> 100 µM	0.0099 µM	inhibition [3]: < 50%
CC(C)(CNS(=O)(=O)c1ccc2c(Cl)cnc(N=C(N)N)c2c1)C(=O)O	–	–	0.043 µM	–
NC(N)=Nc1ncc(Cl)c2ccc(S(=O)(=O)N3CCCC3)cc12	> 30 µM	> 30 µM	–	–
CC(C)[C@H](NS(=O)(=O)c1ccc2c(Cl)cnc(N=C(N)N)c2c1)C(=O)O	45 µM	> 100 µM	0.066 µM	–
NC(N)=Nc1ncc(Cl)c2ccc(S(=O)(=O)NC3(C(=O)O)CCCCC3)cc12	39 µM	> 100 µM	0.008 µM	–
NC(N)=Nc1ncc(Cl)c2ccc(S(=O)(=O)NC3(C(=O)NCCO)CCCC3)cc12	> 100 µM	108 µM	0.01 µM	–
CN1CCC(NS(=O)(=O)c2ccc3c(Cl)cnc(N=C(N)N)c3c2)(C(=O)O)CC1	71 µM	–	0.011 µM	–
NC(N)=Nc1ncc(Cl)c2ccc(S(=O)(=O)NC3(CO)CCCC3)cc12	–	–	0.067 µM	–
NC(N)=Nc1ncc(Cl)c2ccc(S(=O)(=O)NCCC(=O)O)cc12	> 100 µM	> 100 µM	0.058 µM	–
NC(N)=Nc1ncc(Cl)c2ccc(S(=O)(=O)N3CCOCC3)cc12	–	–	0.33 µM	–
NC(N)=Nc1ncc(Cl)c2ccc(S(=O)(=O)NC3(C(=O)O)CCCC3)cc12	14 µM	38 µM	0.0058 µM	–
NC(N)=Nc1ncc(Cl)c2ccc(S(=O)(=O)Nc3cccc(C(=O)O)c3)cc12	9.8 µM	> 100 µM	0.059 µM	–
NC(N)=Nc1nccc2ccc(S(N)(=O)=O)cc12	13 µM	24 µM	0.28 µM	–
NC(N)=Nc1ncc(Cl)c2ccc(S(=O)(=O)N3CCCC[C@@H]3C(=O)O)cc12	> 100 µM	> 100 µM	–	–
NC(N)=Nc1ncc(Cl)c2ccc(S(=O)(=O)N(CC(=O)O)Cc3ccccc3)cc12	> 100 µM	> 100 µM	0.035 µM	–
NC(N)=Nc1ncc(Cl)c2ccc(S(=O)(=O)N(CC(=O)O)c3ccccc3)cc12	> 100 µM	> 100 µM	0.029 µM	–
CC(C)(NS(=O)(=O)c1ccc2c(Cl)cnc(N=C(N)N)c2c1)C(=O)O	27 µM	40 µM	–	solubility [7]: 2.3 µg/mL (≈ 5.96 µM); inhibition [9]: 0%; logD [12]: 0; inhibition [18]: 13%; concentration [19]: 41.8 µM; pKa [16]: 3.4
NC(N)=Nc1ncc(Cl)c2ccc(S(=O)(=O)NC3(C(=O)O)CCC3)cc12	16 µM	> 100 µM	–	inhibition [3]: < 50%
